Laboratory results reported in ChEMBL document CHEMBL1122366, “Potential antiatherosclerotic agents. 3. Substituted benzoic and non benzoic acid analogues of cetaben” (1983).

Key:
Rattus norvegicus [1] = experiment: In vivo triglyceride lowering activity when dosed at 0.03 % of the diet; format: functional
Method in brief: (§1)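 Normal rats were dosed in the diet. Serum sterol and triglyceride levels were measured and expressed as the mean percent of control values. Significance versus control was reported at p < 0.05, 0.01 and 0.001.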

Rattus norvegicus [2] = experiment: In vivo sterol lowering activity when dosed as 0.01 % of the diet; format: functional; method in brief: as §1
Rattus norvegicus [3] = experiment: In vivo sterol lowering activity when dosed as 0.03 % of the diet; format: functional; method in brief: as §1
Rattus norvegicus [4] = experiment: In vivo sterol lowering activity at dose of 0.10 % of the diet; format: functional; method in brief: as §1
Rattus norvegicus [5] = experiment: In vivo triglyceride lowering activity when dosed as 0.01 % of the diet; format: functional; method in brief: as §1
Rattus norvegicus [6] = experiment: In vivo triglyceride lowering activity dosed at 0.10 % of the diet.; format: functional; method in brief: as §1
[7] = target: T1, Sterol O-acyltransferase 1 (Rattus norvegicus) (UniProt O70536); experiment: In vitro inhibition of acyl coenzyme A:cholesterol acyltransferase; design: concentration or dose not given beside the values; details: concentration not given here
T1 sequence (whole entry): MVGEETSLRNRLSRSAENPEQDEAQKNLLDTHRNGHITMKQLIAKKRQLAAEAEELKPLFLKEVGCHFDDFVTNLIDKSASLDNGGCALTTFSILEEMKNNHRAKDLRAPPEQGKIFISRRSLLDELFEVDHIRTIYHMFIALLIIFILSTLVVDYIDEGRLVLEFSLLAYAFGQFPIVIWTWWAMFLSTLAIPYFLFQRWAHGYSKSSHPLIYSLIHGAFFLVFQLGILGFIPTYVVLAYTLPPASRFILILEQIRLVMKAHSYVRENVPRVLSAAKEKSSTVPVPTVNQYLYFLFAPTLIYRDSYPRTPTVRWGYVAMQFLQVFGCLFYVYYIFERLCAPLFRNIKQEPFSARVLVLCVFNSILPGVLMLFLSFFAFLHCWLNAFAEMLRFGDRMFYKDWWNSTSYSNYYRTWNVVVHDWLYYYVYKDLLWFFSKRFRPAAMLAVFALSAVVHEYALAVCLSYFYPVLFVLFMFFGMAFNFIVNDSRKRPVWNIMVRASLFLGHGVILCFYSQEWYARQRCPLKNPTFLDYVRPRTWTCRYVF
Method in brief: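 Enzyme fatty acyl-CoA:cholesterol acyltransferase (ACAT), assayed in vitro at a single drug concentration of 5.2 μg/mL. The value is the mean percent inhibition of enzyme activity.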

inhibition [7] [%] | Compound | serum triglyceride level, percent of control (Rattus norvegicus [1]) [%] | serum sterol level, % of control (Rattus norvegicus [2]) [%] | serum sterol level, percent of control (Rattus norvegicus [3]) [%] | serum sterol level, percent of control (Rattus norvegicus [4]) [%] | serum triglyceride level, percent of control (Rattus norvegicus [5]) [%] | serum triglyceride, percent of control (Rattus norvegicus [6]) [%]
– | CCCCCCCCCCCCCCCCCN(CC)c1ccc(C(=O)O)cc1 | 108 | 98 | 98 | 95 | 126 | 106
7 | CCCCCCCCCCCCCCCCNc1ccc(C(=O)CCC(=O)OC)cc1 | 93 | – | <81 | <84 | – | 86
– | CCCCCCCCCCCCCCCCNc1ccc(C(=O)O)c(Cl)c1 | 109 | 100 | 95 | 95 | 113 | 101
– | CCCCCCCCCCCCCCCCCCN(CC)c1ccc(C(=O)O)cc1 | 102 | 102 | 102 | 108 | 85 | 103
– | CCCCCCCCCCCCCCCCNc1ccc(C(=O)[N-]S(=O)(=O)c2ccc(C)cc2)cc1.[Na+] | <37 | <64 | <52 | <48 | <52 | <32
– | CCCCCCCCCCCCCCCCCCN(C)c1ccc(C(=O)O)cc1 | <61 | 101 | 92 | 91 | 86 | <75
– | CCCCCCCCCCCCCCCCNc1ccc(C#N)cc1 | 71 | 86 | 92 | 96 | 83 | 75
– | CCCCCCCCCCCCCCCCNc1ccc(C(=O)OCC(O)CO)cc1.Cl (stereo not drawn) | <49 | <88 | 92 | <69 | 98 | <30
– | CCCCCCCCCCCCCCCCN(CC)c1ccc(C(=O)[O-])cc1.[Na+] | – | 114 | 116 | 116 | – | –
– | CCCCCCCCCCCCCCCCN(C)c1ccc(C(=O)OCC)cc1 | <73 | <70 | 84 | <74 | <64 | 78
< 24 | CCCCCCCCCCCCCCCCNc1ccc(C(=O)OCC(COC)OC)cc1 (stereo not drawn) | 62 | – | 83 | 82 | – | 70
– | CCCCCCCCCCCCCCCCNc1ccc(C(=O)OCC(O)CO)cc1 (stereo not drawn) | <67 | <85 | <82 | <71 | <73 | <45
– | CCCCCCCCCCCCCCCCNc1ccc(C(N)=O)cc1 | – | 100 | 102 | <86 | – | 114
– | CCCCCCCCCCCCCCCCNc1ccc(C(=O)OCC)cc1C | 94 | 92 | <87 | 103 | 81 | 95
59 | CCCCCCCCCCCCCCCCNc1ccc(C(=O)N2CCCC2)cc1 | – | 113 | 98 | 101 | 75 | 95
